Assay outcomes deposited in PubChem by several laboratories.
SR-BI uptake up = activators of SR-BI mediated DiI-HDL uptake, primary screen, ldlA[mSR-BI] CHO cells, DiI fluorescence; 3 h; 100 = double the neutral-control signal; activation, % at 12.5 µM; hit rate 0.096% among 320,000; AID 504775, 2011;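 active means mean replicate activation of at least 60% and every replicate at or above 60%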;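 further: 0% = median plate neutral-control signal and 100% = twice that signal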
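Assay system: LDL receptor-deficient CHO ldlA cells overexpressing murine SR-BI / Medium: BSA-supplemented, HEPES-buffered Ham's F12, pH 7.4 / Probe or stimulus: DiI-labelled HDL at 10 µg/mL final / Timing: compound with DiI-HDL co-incubation, 3 h at 37 °C / Technique: bottom-read cell fluorescence after medium removal, ex 550/em 595 nm / Measure: HDL uptake via cellular fluorescence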
SR-BI DiI inh = inhibitors of SR-BI mediated HDL lipid uptake, primary screen, ldlA[mSR-BI] cells, fluorescence, single point. inhibition, % at 12.5 µM. hit rate 0.96% among 320,000. Scavenger receptor class B member 1 (Mus musculus), Q61009. AID 488896, 2010. ldlA[mSR-BI] CHO cells, DiI-HDL uptake fluorescence, 3 h;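 active means mean replicate inhibition of at least 70% and a set share of replicates each scoring 70 or more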;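 further: 0% = median of neutral control wells and 100% = median of positive control wells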
UBC13 polyUb = UBC13 polyubiquitin chain formation inhibitors, primary screen, biochemical, TR-FRET, uHTS. Ubiquitin-conjugating enzyme E2 N (Homo sapiens), P61088. inhibition, % at 20 µM. hit rate 0.47% among 330,000; in the data active means inhibition above about 45%, passing the limit was not always enough
Target sequence (P61088 whole entry, looked up): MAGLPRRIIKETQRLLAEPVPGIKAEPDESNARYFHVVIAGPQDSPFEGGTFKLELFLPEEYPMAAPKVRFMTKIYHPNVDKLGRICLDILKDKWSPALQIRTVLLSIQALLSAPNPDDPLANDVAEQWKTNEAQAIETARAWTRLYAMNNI
Neddylation inh = inhibitors of cullin neddylation, primary screen, biochemical, TR-FRET, uHTS, NAE and Ubc12 | AID 651699, 2012 | hit rate 0.58% among 360,000 | inhibition, % at 25 µM | NEDD8-conjugating enzyme Ubc12 (Homo sapiens) + NEDD8-activating enzyme E1 regulatory …; in the data active means inhibition above about 36%
Numbers without * were called inactive; i = inactive; . = no result shown. The list is not random: actives were taken first. Their share in the collection is about 1.9%.

SMILES	SR-BI uptake up	SR-BI DiI inh	UBC13 polyUb	Neddylation inh
O=C(O)c1cc(-c2ccc(/C=C3\NC(=O)N(c4ccccc4)C3=O)o2)ccc1Cl	.	.	1	43*
COc1ccc(Cl)cc1NC(=O)Nc1cccc([N+](=O)[O-])c1C	-78	78*	0	-5
O=C(N/N=C\c1cc([N+](=O)[O-])ccc1N1CCCC1)c1ccccn1	-73	73*	-52	-30
COc1ccccc1/C=C/C(=O)NCC(=O)N/N=C/c1cc(Br)ccc1OC	-98	98*	0	7
COc1ccc(CCC(=O)Nc2ccc(N3CCOCC3)c(S(=O)(=O)Nc3ccc(OC)cc3)c2)cc1	-18	18	.	1
O=C(c1[nH]c(C(F)(F)F)nc1-c1ccccc1)N1CCCN(Cc2ccc(F)cc2)CC1	.	.	.	-2
C#CCOCCOCCOCCNc1nc(N2CCN(C(=O)C([C@@H](C)CC)n3cc(C(N)CO)nn3)CC2)nc(N2CCN(C(=O)C([C@@H](C)CC)n3cc(C(N)COC(=O)C(F)(F)F)nn3)CC2)n1 (stereo not given in full)	.	.	30	.
Cc1ccc(CN2CCC[C@]3(N[C@H](c4ccc(C(F)(F)F)cc4)[C@@H]4C(=O)N(Cc5ccccc5)C(=O)[C@@H]43)C2=O)cc1	.	.	.	-2
COc1cc2c(cc1NC(=O)CCC(=O)O)oc1ccccc12	18	-18	-7	8
Cc1cc(/C=N/NC(=O)c2cccc(N(C)C)c2)c(C)n1-c1cc(C(=O)O)cc(C(=O)O)c1	3	-3	-7	39*
CC(C(N)=O)N1c2cccc3cccc(c23)S1(=O)=O (stereo not given)	9	-9	2	30
CS(=O)(=O)c1cccc(C(=O)Nc2cccc(S(=O)(=O)N3CCCC3)c2)c1	-83	83*	0	2
CCCNC(=O)C[C@@H]1C[C@@H]2c3cc(NS(=O)(=O)c4ccc(OC)cc4)ccc3O[C@@H]2[C@@H](CO)O1	.	.	.	6
CC(C)Cc1ccc(CN2CCCC(NC(=O)c3cnc4ccccn4c3=O)C2)cc1 (stereo not given)	-5	5	16	.
Cn1c(=S)n(/N=C/c2cccs2)c2ccccc21	262*	-262	4	-18
COc1ccccc1/C=N/NC(=O)c1ccc(CN2C(=O)c3cccc4cccc2c34)cc1	-89	89*	20	.
O=C(c1cnn2c(C(F)(F)F)cc(-c3ccco3)nc12)N1CCc2ccccc2C1	-83	83*	-4	.
Cn1c(C(=O)O)cc2cc(Oc3ccccc3)ccc21	28	-28	-12	28
C#CCOCCOCCOCCNc1nc(N2CCN(C(=O)C([C@@H](C)CC)n3cc(C(N)COC(=O)C(F)(F)F)nn3)CC2)nc(N2CCN(C(=O)[C@H](CCCCN)n3cc(C(N)[C@H](C)CC)nn3)CC2)n1 (stereo not given in full)	.	.	114*	.
Cc1c(NC(=O)c2cc3nc(-c4ccc(Cl)cc4)cc(C(F)(F)F)n3n2)c(=O)n(-c2ccccc2)n1C	-70	70*	-7	-17
O=S(=O)(c1ccc(NC(=S)N2CCCCC2CO)cc1)N1CCOCC1 (stereo not given)	.	.	.	-7
O=c1[nH]c(-c2ccccc2)nnc1-c1ccccc1	.	.	1	-8
Cc1ccc(S(=O)(=O)N[C@@H](C)CO)cc1	.	.	.	-8
Nc1c(C(=O)NC2CC2)c2nc3ccccc3nc2n1-c1ccc2c(c1)OCO2	-24	24	-9	50*
Cc1ccnc(NC(=O)c2cccc(NC(=O)c3ccc(Cl)cc3)c2)c1	-89	89*	.	0
SMILES	SR-BI uptake up	SR-BI DiI inh	UBC13 polyUb	Neddylation inh
Nc1nc(SCC(=O)c2ccc(Br)s2)n[nH]1	641*	i	-11	-21
Cc1cc(N2CCCCC2)n2nc(C)c(-c3ccccc3)c2n1	-52	52	7	.
CC(C)S(=O)(=O)C1=NSC2=NC(=O)/C(=C\c3ccc(-c4ccccc4)o3)C(=N)N21	-12	12	.	41*
CC(Sc1nnc(C(C)Oc2ccc(F)cc2)o1)C(=O)NCc1ccc2c(c1)OCO2 (stereo not given)	.	.	.	-9
CN(C)c1cccc(Oc2nc3c(c(=O)n(C)c(=O)n3C)n2C)c1	-89	89*	-21	5
O=C(N/N=C\c1cc([N+](=O)[O-])ccc1N1CCOCC1)c1ccccn1	-6	6	-1	-14
Oc1ccc(Nc2nc3ccccc3nc2Nc2ccc(O)cc2)cc1	-90	90*	-7	39
CCCCC1OC23CCCCC2C(C#N)(C#N)C1(C#N)C(=N)O3 (stereo not given)	35	-35	7	50*
Clc1ccc(/C=N/c2c(-c3ccc(Cl)cc3)nc3n2CCS3)cc1	-89	89*	-17	-8
CCOC(=O)c1ccc(NC(=O)c2ncn3c2C(=O)NC[C@@H]3C)cc1	.	.	.	6
CCOC(=O)c1c(C)[nH]c(C(=O)OCC(=O)Nc2sccc2C(N)=O)c1C	-43	43	1	-20
CN(CC(=O)Nc1ccccc1Br)C(=O)COc1ccc2ccccc2c1	17	-17	5	6
COC(=O)[C@]1(C)N[C@H](c2ccc(-c3cccc(Cl)c3)cc2)[C@@H]2C(=O)N(C)C(=O)[C@@H]21	-20	20	15	-23
O=C(N1CCN(S(=O)(=O)c2ccc(Cl)cc2)CC1)n1ccnc1	65*	-65	3	1
COc1cc(NC(=O)C2=C(N3CCOCC3)/C(=C/c3ccc(Cl)cc3)CC2)cc(OC)c1OC	-74	74*	10	18
Cc1cccc(CN2C(=O)/C(=C\c3ccc(C(=O)NCCCN4CCN(C)CC4)cc3)Oc3ccccc32)c1	-29	29	68*	.
O=C(N/N=C/c1ccc(Cl)cc1)c1ccc2c(c1)OCO2	5	-5	-5	7
O=C(N/N=C/c1cccc([N+](=O)[O-])c1O)c1cccs1	-98	98*	-87	-72
CC1(C)CC2(CC(c3cccs3)c3cc(Cl)c(O)cc3O2)NC(=S)N1 (stereo not given)	-90	90*	26	1
CCSc1nc(-c2ccc(OC)cc2)cc(-c2ccccc2)c1C#N	-80	80*	18	-65
C[C@H]1CN([C@@H](C)CO)C(=O)CCCn2cc(nn2)CO[C@@H]1CN(C)C(=O)Nc1ccc(-c2cccs2)cc1	.	.	.	8
COc1ccc(-c2cc(C(=O)NCC3CCCO3)c3ccccc3n2)cc1 (stereo not given)	-63	63	12	.
Cc1ccc(-c2[nH]nc(N)c2N=Nc2cccc(Cl)c2C)cc1	-84	84*	.	-11
O=C(C1CCN(S(=O)(=O)c2ccccc2)CC1)N1CCC1	-4	4	5	-9
CN(CCOc1ccc(Cl)cc1)C(=O)c1cc(-c2ccco2)nc2ccccc12	-12	12	12	62*
Cc1cc(C)cc(OCc2nnc(SCC(=O)N3CCN(c4ccccc4)CC3)o2)c1	-79	79*	5	2
Cc1cc(C)cc(OCC(=O)OCC(=O)NCCC2=CCCCC2)c1	20	-20	9	7
Cc1ccc(NC(=O)CSCC(=O)Nc2cc(S(=O)(=O)N3CCOCC3)ccc2OC(C)C)cc1	14	-14	.	-3
COCCSc1ccccc1C(=O)Nc1cc([N+](=O)[O-])ccc1OC	-83	83*	0	-37
